Reference: ChEMBL document CHEMBL1140692, “Toward the development of chemoprevention agents. Part II: Chemo-enzymatic synthesis and anti-inflammatory activities of a new class of 5-amino-2-substitutedphenyl-1,3-dioxacycloalkanes” (Bioorg Med Chem, 2007)

Assays:
[1] = Inhibition of bovine brain PKC; parameters: species or system Bos taurus
Mus musculus [2] = experiment: Antiinflammatory activity in Kunming mouse assessed as inhibition of xylene-induced ear edema at 5 mg/kg, po after […]rs; assay type: functional
In short: (§1)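 Male Kunming mice receive the agent orally as a suspension in 0.5% CMC; the vehicle group gets CMC alone. After 30 min, 0.03 ml xylene is applied to both surfaces of the right ear, and the left ear serves as control. At 2 h, mice are killed and 7-mm ear punches are weighed. Edema is taken as right minus left punch weight, and inhibition is calculated versus vehicle. n = 11; ANOVA.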

Mus musculus [3] = experiment: Antiinflammatory activity in Kunming mouse assessed as inhibition of xylene-induced ear edema at 10 mg/kg, po after […]rs; assay type: functional; in short: as §1
Mus musculus [4] = experiment: Antiinflammatory activity in Kunming mouse assessed as inhibition of xylene-induced ear edema at 20 mg/kg, po after […]rs; assay type: functional; in short: as §1
Mus musculus [5] = experiment: Gastrointestinal toxicity in mouse assessed as tail bleeding time at 200 mg/kg, po after 30 mins; assay type: organism-based; parameters: dose 200 mg/kg, route oral; conditions: in vivo, 0.5 h
In short: (§2)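 Male mice (18–22 g) are dosed orally and compared with an NS group. At 30, 45, 60 and 90 min after dosing, each mouse is restrained in a tube holder and a 2-mm cut is made on the tail. Blood is wiped away every 30 s until flow stops, and the time to cessation is recorded.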

Mus musculus [6] = experiment: Gastrointestinal toxicity in mouse assessed as tail bleeding time at 200 mg/kg, po after 45 mins; assay type: organism-based; parameters: dose 200 mg/kg, route oral; conditions: in vivo, 0.75 h; in short: as §2
Mus musculus [7] = experiment: Gastrointestinal toxicity in mouse assessed as tail bleeding time at 200 mg/kg, po after 60 mins; assay type: organism-based; parameters: dose 200 mg/kg, route oral; conditions: in vivo, 1 h; in short: as §2
Mus musculus [8] = experiment: Gastrointestinal toxicity in mouse assessed as tail bleeding time at 200 mg/kg, po after 90 mins; assay type: organism-based; parameters: dose 200 mg/kg, route oral; conditions: in vivo, 1.5 h; in short: as §2
[9] = Permeability from apical to basolateral side of human Caco-2 cell membrane; assay type: ADME, cell-based
[10] = Permeability from basolateral to apical side of human Caco-2 cell membrane; assay type: ADME, cell-based
Caco-2 = experiment: Ratio of permeability from apical to basolateral side over basolateral to apical side of human Caco-2 cell membrane; assay type: ADME, cell-based

IC50 [1] [µM] | SMILES | Time (Mus musculus [5]) [s] | Time (Mus musculus [6]) [s] | Time (Mus musculus [7]) [s] | Time (Mus musculus [8]) [s] | other results
2950 | O=C(Cc1ccccc1)N[C@H]1CCO[C@@H](c2ccc(Cl)cc2)OC1 | – | – | – | – | –
1100 | C[C@@H]1O[C@@H](c2ccc(Cl)cc2)OC[C@H]1N | 118.3 | 118.9 | 118.5 | 118.7 | inhibition in vivo at 5 mg/kg (Mus musculus [2]): 39.4%; inhibition in vivo at 10 mg/kg (Mus musculus [3]): 54.5%; inhibition in vivo at 20 mg/kg (Mus musculus [4]): 66.7%; Papp A→B [9]: 119 nm/s; Papp B→A [10]: 70.1 nm/s; Ratio (Caco-2): 1.7
1140 | C[C@@H]1O[C@H](c2ccc(Cl)cc2)OC[C@H]1N | 119.6 | 118.6 | 118.7 | 118.6 | inhibition in vivo at 5 mg/kg (Mus musculus [2]): 29.8%; inhibition in vivo at 10 mg/kg (Mus musculus [3]): 46.2%; inhibition in vivo at 20 mg/kg (Mus musculus [4]): 67.9%; Papp A→B [9]: 117 nm/s; Papp B→A [10]: 68.8 nm/s; Ratio (Caco-2): 1.7
– | N[C@H]1CO[C@@H](c2ccccc2)OC1 | 119.2 | 118.8 | 117.6 | 118.7 | –
1700 | C[C@@H]1O[C@H](C=Cc2ccccc2)OC[C@H]1N | 120.7 | 120.2 | 117.6 | 117.7 | inhibition in vivo at 20 mg/kg (Mus musculus [4]): 51.6%; Papp A→B [9]: 103 nm/s; Papp B→A [10]: 70.6 nm/s; Ratio (Caco-2): 1.46
– | Cc1ccc([C@H]2OC[C@@H](N)CO2)cc1 | 118.3 | 119 | 118.7 | 118.4 | –
– | C[C@@H]1O[C@H](/C=C/c2ccccc2)OC[C@H]1NC(=O)Cc1ccccc1 | – | – | – | – | Papp A→B [9]: 88 nm/s; Papp B→A [10]: 71.5 nm/s; Ratio (Caco-2): 1.23
– | N[C@H]1CCO[C@@H](c2ccc(Cl)cc2)OC1 | 118.4 | 119.6 | 118.6 | 119 | –
2850 | O=C(Cc1ccccc1)N[C@H]1CO[C@H](c2ccc([N+](=O)[O-])cc2)OC1 | – | – | – | – | –
2930 | O=C(Cc1ccccc1)N[C@H]1CCO[C@H](c2cccc([N+](=O)[O-])c2)OC1 | – | – | – | – | –
– | N[C@H]1CO[C@@H](c2ccc([N+](=O)[O-])cc2)OC1 | 119.4 | 118.7 | 120.6 | 119.4 | –
– | N[C@H]1CCO[C@H](c2cccc([N+](=O)[O-])c2)OC1 | 117.9 | 118.6 | 119 | 118.5 | –
2770 | O=C(Cc1ccccc1)N[C@H]1CO[C@@H](c2ccc([N+](=O)[O-])cc2)OC1 | – | – | – | – | –
– | O=C(Cc1ccccc1)N[C@H]1CO[C@H](/C=C/c2ccccc2)OC1 | – | – | – | – | Papp A→B [9]: 88.6 nm/s; Papp B→A [10]: 73.2 nm/s; Ratio (Caco-2): 1.21
– | N[C@H]1CCCO[C@H](c2ccc(Cl)cc2)OC1 | 117.9 | 118.7 | 119.1 | 118.3 | –
– | C[C@@H]1O[C@@H](c2ccc([N+](=O)[O-])cc2)OC[C@H]1NC(=O)Cc1ccccc1 | – | – | – | – | Papp A→B [9]: 104 nm/s; Papp B→A [10]: 69.8 nm/s; Ratio (Caco-2): 1.49
2690 | O=C(Cc1ccccc1)N[C@H]1CO[C@@H](c2ccc(Cl)cc2)OC1 | – | – | – | – | –
– | N[C@H]1CCCO[C@@H](c2ccc(Cl)cc2)OC1 | 119.4 | 117.5 | 118.4 | 117.8 | –
– | N[C@H]1CCCO[C@@H](c2ccc([N+](=O)[O-])cc2)OC1 | 118.6 | 119 | 118.4 | 117.6 | –
2920 | O=C(Cc1ccccc1)N[C@H]1CCO[C@H](c2ccc(Cl)cc2)OC1 | – | – | – | – | –
– | Cc1ccc([C@H]2OC[C@H](N)CO2)cc1 | 118.5 | 119.2 | 119.5 | 117.8 | –
– | C[C@@H]1O[C@H](c2ccc(Cl)cc2)OC[C@H]1NC(=O)Cc1ccccc1 | – | – | – | – | Papp A→B [9]: 102 nm/s; Papp B→A [10]: 68.6 nm/s; Ratio (Caco-2): 1.48
– | Cc1ccc([C@H]2OC[C@@H](N)[C@H](C)O2)cc1 | 120.9 | 121 | 119.8 | 118.7 | –
– | N[C@H]1CO[C@@H](c2ccc(Cl)cc2)OC1 | 118.5 | 118.9 | 120.9 | 119.4 | –
– | N[C@H]1CO[C@H](c2ccc([N+](=O)[O-])cc2)OC1 | 119.5 | 117.7 | 118.6 | 118.9 | –
– | C[C@@H]1O[C@H](c2ccccc2)OC[C@H]1N | 118.7 | 118.9 | 118.6 | 118.9 | –

IC50 [1] [µM] | SMILES | Time (Mus musculus [5]) [s] | Time (Mus musculus [6]) [s] | Time (Mus musculus [7]) [s] | Time (Mus musculus [8]) [s] | other results
– | Cc1ccc([C@@H]2OC[C@@H](N)[C@H](C)O2)cc1 | 120.4 | 118.5 | 118.9 | 117.7 | –
– | N[C@H]1CCCO[C@H](c2cccc([N+](=O)[O-])c2)OC1 | 117.8 | 117.9 | 121.5 | 118 | –
– | C[C@@H]1O[C@@H](c2cccc([N+](=O)[O-])c2)OC[C@H]1N | 118.9 | 119.2 | 117.4 | 118.3 | –
– | N[C@H]1CO[C@H](c2ccccc2)OC1 | 119.3 | 119.2 | 119.7 | 119.6 | –
1620 | C[C@@H]1O[C@@H](C=Cc2ccccc2)OC[C@H]1N | 117.2 | 118.6 | 118.4 | 119.2 | inhibition in vivo at 20 mg/kg (Mus musculus [4]): 52.9%; Papp A→B [9]: 102 nm/s; Papp B→A [10]: 71.7 nm/s; Ratio (Caco-2): 1.43
2710 | O=C(Cc1ccccc1)N[C@H]1CO[C@H](c2ccc(Cl)cc2)OC1 | – | – | – | – | –
2900 | O=C(Cc1ccccc1)N[C@H]1CO[C@H](c2cccc([N+](=O)[O-])c2)OC1 | – | – | – | – | –
– | N[C@H]1CCCO[C@@H](c2cccc([N+](=O)[O-])c2)OC1 | 119.3 | 118.2 | 118.5 | 119.3 | –
930 | C[C@@H]1O[C@H](c2ccc([N+](=O)[O-])cc2)OC[C@H]1N | 117.8 | 118.1 | 118.8 | 119 | inhibition in vivo at 5 mg/kg (Mus musculus [2]): 40.1%; inhibition in vivo at 10 mg/kg (Mus musculus [3]): 56.7%; inhibition in vivo at 20 mg/kg (Mus musculus [4]): 77.9%; Papp A→B [9]: 129 nm/s; Papp B→A [10]: 69 nm/s; Ratio (Caco-2): 1.86
2810 | O=C(Cc1ccccc1)N[C@H]1CO[C@@H](c2cccc([N+](=O)[O-])c2)OC1 | – | – | – | – | –
– | N[C@H]1CCO[C@@H](c2ccc([N+](=O)[O-])cc2)OC1 | 117.8 | 118.5 | 117.9 | 117.2 | –
– | N[C@H]1CCCO[C@H](c2ccc([N+](=O)[O-])cc2)OC1 | 118.6 | 120.3 | 118.5 | 117.7 | –
– | N[C@H]1CCO[C@H](c2ccc([N+](=O)[O-])cc2)OC1 | 118.5 | 119 | 118.6 | 117.9 | –
– | O=C(Cc1ccccc1)N[C@H]1CO[C@@H](/C=C/c2ccccc2)OC1 | – | – | – | – | Papp A→B [9]: 89.7 nm/s; Papp B→A [10]: 78.7 nm/s; Ratio (Caco-2): 1.14
– | N[C@H]1CCO[C@@H](c2cccc([N+](=O)[O-])c2)OC1 | 120.1 | 118.7 | 118.5 | 118.6 | –
2980 | O=C(Cc1ccccc1)N[C@H]1CCO[C@@H](c2ccc([N+](=O)[O-])cc2)OC1 | – | – | – | – | –
– | C[C@@H]1O[C@H](c2ccc([N+](=O)[O-])cc2)OC[C@H]1NC(=O)Cc1ccccc1 | – | – | – | – | Papp A→B [9]: 103 nm/s; Papp B→A [10]: 69.3 nm/s; Ratio (Caco-2): 1.49
– | N[C@H]1CO[C@@H](c2cccc([N+](=O)[O-])c2)OC1 | 119.3 | 118.2 | 119.1 | 120.2 | –
– | N[C@H]1CO[C@H](c2ccc(Cl)cc2)OC1 | 119 | 118.9 | 118.7 | 119.6 | –
– | N[C@H]1CCO[C@H](c2ccc(Cl)cc2)OC1 | 117.9 | 118.5 | 119.2 | 118.6 | –
– | C[C@@H]1O[C@H](c2cccc([N+](=O)[O-])c2)OC[C@H]1N | 118.9 | 118.2 | 119.5 | 118.2 | –
– | C[C@@H]1O[C@@H](c2ccc(Cl)cc2)OC[C@H]1NC(=O)Cc1ccccc1 | – | – | – | – | Papp A→B [9]: 102 nm/s; Papp B→A [10]: 70 nm/s; Ratio (Caco-2): 1.46
– | N[C@H]1CO[C@H](c2cccc([N+](=O)[O-])c2)OC1 | 118.8 | 118 | 118.4 | 118.7 | –
3010 | O=C(Cc1ccccc1)N[C@H]1CCO[C@@H](c2cccc([N+](=O)[O-])c2)OC1 | – | – | – | – | –
2860 | O=C(Cc1ccccc1)N[C@H]1CCO[C@H](c2ccc([N+](=O)[O-])cc2)OC1 | – | – | – | – | –
